Data as given in the RNAGym collection of RNA variant scans (doi:10.1126/science.aae0568).
This sample holds only a part of the variants without activity.

B1: tRNA (parent)
chain: GUUCCGUUGGCGUAAUGGUAACGCGUCUCCCUCCUAAGGAGAAGACUGCGGGUUCGAGUCCCGUACGGAACG

Variants of: B1
Assay: yeast fitness relative to wild type (ratio to wild type); higher = fitter; tRNA-Arg(CCU), competitive growth, 37 C, YPD
Outline: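 Genotype frequency changes were the basis for Darwinian fitness relative to wild type. The frequencies came from 100-nucleotide paired-end sequencing of gene amplicons from the start population and each end population of pooled yeast strains with tRNA-Arg(CCU) gene variants at the native locus. Competition ran in YPD at 37°C for 24 hours in six replicates, genotypes needed ≥ 100 starting reads, and estimates < 0.5 were set to 0.5.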

Row | Variant | yeast fitness
1 | GUUCCGUUCGCGUAAUGGUAACGCGUUUCCCUCCUAAGGAGAAGACUGCGGGAUCGAGUCCCGUACGGAACG [G9C C27U U53A] | 0.548
2 | GUUCCGUUCGCGUAAUGGUAUCGCGUCUCCCUCCUAAGGAGAAGACUGCGGGUACGAGUCCCGUACGGAGCG [G9C A21U U54A A70G] | ≤ 0.5
3 | GUUCCGUUCGCGUAAUGGUAACGCGUGUGCCUCCUCAGGAGAAGACUGCGGGUUCGAGUCCCGUACGGAACG [G9C C27G C29G A36C] | ≤ 0.5
4 | GUUCCGUUCGCGUAAUGGUAAGGCGUCUCCCUACUAAGGAGAAGACUGCGGGUUCGAGUCCCGUACGGAACG [G9C C22G C33A] | 0.598
5 | GUUCCGUUCGCGUAAUGGUAACGCGUCUCCCUCCUUAGGAGAAGACUGCGGGUUCGAGUGCCCUACGGAACG [G9C A36U C60G G63C] | ≤ 0.5
6 | GUUCCGUUCGCGUAAUGGUAACGCGUCUCCCUCCUAAGGAGGAGACUGCGGGUUCGAGUCCCGUACGGAACG [G9C A42G] | 0.673
7 | GUUCCGUUCGCGUAAUGGUAACGCGUCUCCCUCCUAAGGAGUAGACUGCGGGUUCGAGUCCCGUACGGAACG [G9C A42U] | 0.624
8 | GUUCCGUUCGAGUAAUGGUAACGCGUCUCCCUCCUAAGGCGAAGACUGCGGGUUCGAGUCCCGUACGGAACG [G9C C11A A40C] | 0.671
9 | GUUCCGUUCGAGUAAUGGUAACGCGUCUCCCUAAUACGGAGAGGACUGCGGGUUCGAGUCCCGUACGGAACG [G9C C11A C33A C34A A37C A43G] | ≤ 0.5
10 | GUUCCGUUCGCGUAAUGGUAACGCGUCUCCCUCCUUAGGAGAAGCCUGCGGAUUCGAGUCCCGUACGGAACG [G9C A36U A45C G52A] | ≤ 0.5
11 | GUUCCGUUCGCGUAAUGGUAACGCGUAUCUCUGCUAAGGAGAAGACUGCGGGUUCGAGUCCCGUACGGAACG [G9C C27A C30U C33G] | ≤ 0.5
12 | GUUCCGUUCGCGUAAUGGUAACGCGUCUUACUCCUAAGGAGAAGAGUGCGGGUUCGAGUCCCGUACGGAACG [G9C C29U C30A C46G] | ≤ 0.5
13 | GUUCCGUUCGCGUAAUGGUAACGUGGCUCCCUCCUAAGGAGAAGACUGCGGGUUCGAGUCCUGUACGGAACG [G9C C24U U26G C62U] | ≤ 0.5
14 | GUUCCGUUCGCGUAAUGGUAACGCGUUUCCCUCCUAAGGAGAAGACUGCGGCUUCGAGUCCCGUACGGAACG [G9C C27U G52C] | ≤ 0.5
15 | GUUCCGUUCGCGUAAUGGUAACGCGUCUCCCUCCUAUGGAGAAGACUGCGGGUUCGAGUCCCGUACGGAACG [G9C A37U] | 0.663
16 | GUUCCGUUCGCGUAAUGGUAACGGGUCUGCCUCCUAAGGAGAAGACUGCGGGUUUGAGUCCCGUACGGAGCG [G9C C24G C29G C55U A70G] | ≤ 0.5
17 | GUUCCGUUCGCGUAAUGGUAACGCGUCUGCUUCGUAAGGAGGAGACUGCGGGUUCGAGUCCCGUACGGAACG [G9C C29G C31U C34G A42G] | 0.535
18 | GUUCCGUUCGAGUAAUGGUAACGCGUCUCCCUCCUAAGGAGAAGACGGCGGGUUCGAGACCCGUACGGAACG [G9C C11A U47G U59A] | ≤ 0.5
19 | GUUCCGUUCGCGUAAUGGUAACGCGUCUCUGUCCUAAGGAGAAGACUGCGGGUUCGAGUCCCGUACGGAACG [G9C C30U C31G] | 0.632

Row | Variant | yeast fitness
20 | GUUCCGUUCGCGUAAUGGUAACGCGUCUACCUCUUAAGGAGAAGACUGCGGGUUCGAGUCCCGUACGGAACG [G9C C29A C34U] | ≤ 0.5
21 | GUUCCGUUCGCGUAAUGGUAACGCGUCUCGCUCCUAACGAGAAGACUGCGGGUUCGACUCCCGUAAGGAACG [G9C C30G G38C G58C C66A] | 0.535
22 | GUUCCGUUCGCGUAAUGGUAACGCGUCUCCCUCCUAAGGAGAAGGCUGCGGGUUCGAGUCCCGUACGGAACG [G9C A45G] | 0.78
23 | GUUCCGUUCGCGUAAUGGUAACGCGUCUCACUCCCAAGGAGAAGACUGCGGGUUCGAGUCCCGUACGGAACG [G9C C30A U35C] | ≤ 0.5
24 | GUUCCGUUCGCGUAAUGGUAACGCGUCUCCCUCCUAGGGAAAAGACUGCAGGUUCGAGUCCCGUACGGAACG [G9C A37G G41A G50A] | 0.532
25 | GUUCCGUUCGCGUAAUGGUAAGGCGUCUCCCUCCUAAGGAGAAGACUGCGGGUUCGAGUCCUGUAAGGAACG [G9C C22G C62U C66A] | ≤ 0.5
26 | GUUCCGUUCGUGUAAUGGUAACGGGUCUCCUUCUUAAGGAGAAGACUGUGGGUUCGAGUCCCGUACGGCACG [G9C C11U C24G C31U C34U C49U A69C] | ≤ 0.5
27 | GUUCCGUUCGCGUAAUGGUAACGUGUCUCGCUCCUAAGGAGAAGACUGCGGAUUCGAGUCUCGUACGGAACG [G9C C24U C30G G52A C61U] | ≤ 0.5
28 | GUUCCGUUCGGGUAAUGGUUACGCGUCUCCUUCCUAACGAGAAGACUGCGGGUUCGAGUCCCGUACGGAACG [G9C C11G A20U C31U G38C] | ≤ 0.5
29 | GUUCCGUUCGCGUAAUGGUAACGCGUCUCCCUCCUAAGGAGAUGACUGAGGGUUCGAGUCCCGUACGGAACG [G9C A43U C49A] | ≤ 0.5
30 | GUUCCGUUCGCGUAAUGGUAACGCGUCUCCCUCCUAAGGAGAUGACUGCGGGUUCGAGUCCCGUACGGAACG [G9C A43U] | 0.694
31 | GUUCCGUUCGCGUAAUGGUAACGCGUCUUCCUCCUUAGGAGAAGACUGCGGGUUCGAGUCCCGUGCAGAACG [G9C C29U A36U A65G G67A] | ≤ 0.5
32 | GUUCCGUUCGCGUAAUGGUAAGGCGUCUCCCUCCUAAGGAGAAGACUGCGGGUUCGAGUCACAUACGGAACG [G9C C22G C61A G63A] | ≤ 0.5
33 | GUUCCGUUCGCGUAAUGGUAACGCGUGUCCCUCCUAAGGAGAAGAUUGCGGGUUCGAGUCCCGUACGGAACG [G9C C27G C46U] | 0.582
34 | GUUCCGUUCGCGUAAUGGUAACGCGUGUCCCUCCUAAGGAGAAGACUGCGGCUUCGAGUCCCGUACGGAACG [G9C C27G G52C] | 0.595
35 | GUUCCGUUCGCGUAAUGGUAACGCGUCUGCCUCGUAAGGAGAAGACUGCGGGUUCGAGUCCCGUACGGAACG [G9C C29G C34G] | ≤ 0.5
36 | GUUCCGUUCGAGUAUUGGUAACGGGUCUCCCUGCUAACGAGAGGACUGCGGGUUCGAGUUCCAUACGGAACG [G9C C11A A15U C24G C33G G38C A43G C60U G63A] | ≤ 0.5
37 | GUUCCGUUCGAGUAUUGGUAACGGGUCUCCCUGCUAACGAGAGGACUGCGGGUUCGAGUCGCGUACGGAACG [G9C C11A A15U C24G C33G G38C A43G C61G] | ≤ 0.5
38 | GUUCCGUUCGCGUAAUGGUAACGCGUCUCCCUCCUAAGGAGAGGACUGCGGGUUCGAGUCCCGUACGAAACG [G9C A43G G68A] | ≤ 0.5
